From PubChem
Cl transport mod: KCC2 (human) Cl- transport modulation; KCC2 cells, thallium flux FluoZin-2 fluorescence; B-score of Tl+ flux slope (higher = more flux/activation; lower = inhibition) at 10 µM; actives 2.2% (n = 190,000);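 active = thallium flux slope and its plate-corrected score both differing from the plate sample mean at a set confidence after two filtering rounds, in either direction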;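 also: slope of fluorescence scaled to starting intensity during 10 to 20 s after thallium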
Target sequence (Q9H2X9 whole entry, looked up): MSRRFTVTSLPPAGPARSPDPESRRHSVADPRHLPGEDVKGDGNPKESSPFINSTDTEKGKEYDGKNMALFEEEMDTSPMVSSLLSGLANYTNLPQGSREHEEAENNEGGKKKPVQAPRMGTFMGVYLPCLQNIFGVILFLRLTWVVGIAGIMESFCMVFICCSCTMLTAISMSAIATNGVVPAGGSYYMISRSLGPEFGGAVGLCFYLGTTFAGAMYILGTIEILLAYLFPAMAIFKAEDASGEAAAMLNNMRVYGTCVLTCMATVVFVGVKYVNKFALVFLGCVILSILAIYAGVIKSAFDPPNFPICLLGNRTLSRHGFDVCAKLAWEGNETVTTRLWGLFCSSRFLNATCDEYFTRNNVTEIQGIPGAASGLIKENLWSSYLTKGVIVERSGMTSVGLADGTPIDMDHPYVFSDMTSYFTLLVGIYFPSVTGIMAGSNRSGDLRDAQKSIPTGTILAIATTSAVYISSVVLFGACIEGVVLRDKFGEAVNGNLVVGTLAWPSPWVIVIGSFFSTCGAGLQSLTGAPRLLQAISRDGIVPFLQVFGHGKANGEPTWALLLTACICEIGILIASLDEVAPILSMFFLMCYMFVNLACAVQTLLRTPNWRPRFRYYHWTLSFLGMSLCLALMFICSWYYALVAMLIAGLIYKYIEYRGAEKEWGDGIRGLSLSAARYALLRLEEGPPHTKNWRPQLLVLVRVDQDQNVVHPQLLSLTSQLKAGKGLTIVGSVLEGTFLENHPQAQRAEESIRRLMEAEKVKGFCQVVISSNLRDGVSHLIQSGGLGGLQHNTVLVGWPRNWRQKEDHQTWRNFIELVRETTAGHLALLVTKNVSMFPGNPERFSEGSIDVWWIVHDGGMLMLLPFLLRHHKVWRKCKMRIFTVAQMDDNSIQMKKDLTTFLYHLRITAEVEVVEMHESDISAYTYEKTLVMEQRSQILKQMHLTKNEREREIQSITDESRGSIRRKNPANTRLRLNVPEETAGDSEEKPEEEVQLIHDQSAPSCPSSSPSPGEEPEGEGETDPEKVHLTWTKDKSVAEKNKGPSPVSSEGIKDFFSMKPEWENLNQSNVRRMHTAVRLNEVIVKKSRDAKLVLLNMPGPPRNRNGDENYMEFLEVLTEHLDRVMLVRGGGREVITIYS
14-3-3 Bad PPI: disrupts binding of bovine 14-3-3 zeta to phospho-Bad peptide. P63103. TR-FRET 14-3-3zeta/Dy647-pBad peptide displacement, 1 h. inhibition, % at 21.7 µM. actives 0.71% (n = 220,000). AID 781;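 active = inhibition above about 70%, limit read from the data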
WT yeast gro inh: growth inhibition of WT yeast, mitochondrial fusion screen. mitochondrial fusion phenotypic screen, WT strain. inhibition, % at 10 µM. actives 2.1% (n = 190,000); in the data active = inhibition above about 58%; tested in S. cerevisiae
RBBP9 inhibitor: inhibitors of human serine hydrolase RBBP9. O75884. recombinant RBBP9, FP-Rh probe fluorescence polarization. inhibition, % at 7.94 µM. actives 0.2% (n = 220,000);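 active = inhibition above the campaign mean of all tested compounds plus 3 SD, cut at about 14% in these data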
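Material: RBBP9 protein. Amount: RBBP9 at 2.5 µM in dispensed solution, before mixing. Schedule: 30 min then 45 min, 25 °C. Medium: Tris buffer pH 8.0, NaCl, Pluronic. Measured by: fluorescence polarization. Measure: percent inhibition from mP, scaled between DMSO and no-protein wells. Replication: one well per compound.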
ROMK mod: human ROMK K+ channel modulation, primary screen; P48048; Tet-inducible ROMK, thallium flux fluorescence; actives lie on both sides; B-score at 10 µM; actives 2% (n = 130,000); AID 1918;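 active = signal ratio slope over the read window, or its plate-corrected B-score, at least 3 SD from the plate mean, either direction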;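 also: B-score of the F/F0 ratio slope over 7 to 12 s after thallium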
NCF1 inh: p47phox (human) inhibition; p47phox/p22phox peptide binding, fluorescence polarization, 2 h; inhibition, % at 24.7 µM; actives 0.53% (n = 220,000);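 active = inhibition above about 30%, limit read from the data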
KCC2 secondary: KCC2 (human) modulation, secondary assay | normalised thallium flux (F/F0 slope) at 10 µM | actives 15% (n = 3,700) | HEK293-KCC2, thallium flux, FluoZin2 fluorescence; active compounds read high | shares compounds with Cl transport mod | AID 1713;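 active = thallium flux slope above the same plate's solvent-only control mean plus 3 SD; inconclusive = the two replicate wells disagree; inactive = no significant difference from solvent-only control wells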
KCC2 bumet counter: thallium flux persisting under bumetanide in KCC2 cells, counter-screen secondary assay; HEK293-KCC2 + bumetanide/ouabain, thallium flux FluoZin2; active compounds read high; actives 49% (n = 3,700); AID 1714; normalized thallium flux at 10 µM; shares compounds with Cl transport mod;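 active = thallium entry rate above the same plate's blocked-transporter control wells by more than 3 SD; inconclusive = the two repeat wells disagree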;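 also: raw slope of fluorescence over initial fluorescence between 10 and 20 s after thallium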
KCC2 secondary2: confirmation of human KCC2 transport modulators | normalized thallium flux at 10 µM | shares compounds with Cl transport mod | actives 23% (n = 3,700) | HEK293-KCC2, thallium flux FluoZin2 fluorescence; actives lie on both sides; F/F0 rise rate, 10–20 s post-thallium;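 active = thallium flux slope more than 3 SD above or below the plate's solvent-only control mean, mostly below; inconclusive = the two repeat wells disagreed; inactive = no significant shift from solvent-only controls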
HEK counter1: parental HEK flux effect, counter-screen; shares compounds with Cl transport mod; HEK293 parental cells, thallium flux FluoZin2, ouabain; baseline-ratio fluorescence slope, 10–20 s after thallium; thallium flux rate (normalised fluorescence) at 10 µM; actives 46% (n = 3,700);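 active = thallium flux rate significantly above the same plate's solvent-only control wells, beyond their mean plus 3 SD; inconclusive = the two replicate wells gave conflicting results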
KCC2 ouabain: KCC2 (human) modulation, ouabain retest | raw Tl+ flux slope (below DMSO = inhibition, above = activation) at 10 µM | actives 48% (n = 3,700) | HEK293-KCC2, thallium flux FluoZin2 fluorescence; bidirectional: low = inhibitor, high = activator | shares compounds with Cl transport mod;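 active = thallium flux slope beyond 3 SD from same-plate DMSO control mean in most replicates, usually higher, sometimes lower; inconclusive = repeat tests gave conflicting results; inactive = no significant difference from controls in most replicates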;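 also: slope of initial-normalized fluorescence between seconds 10 and 20 after thallium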
HEK counter2: parental HEK flux effect, counter-screen 2 | shares compounds with Cl transport mod | HEK293 parental, thallium flux FluoZin-2 fluorescence slope | thallium flux slope at 10 µM | actives 33% (n = 3,700) | AID 1718;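 active = thallium flux slope above the same plate's solvent-control mean plus 3 SD in both duplicate wells; inconclusive = duplicate wells that disagreed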;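 also: run without ouabain in cells lacking the KCC2 cotransporter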
A number is an active result; i = inactive; ? = inconclusive; nt = no result given. Most compounds without a hit are left out; they make up all but 5.8% or so of the library.

SMILES	Cl transport mod	14-3-3 Bad PPI	WT yeast gro inh	RBBP9 inhibitor	ROMK mod	NCF1 inh	KCC2 secondary	KCC2 bumet counter	KCC2 secondary2	HEK counter1	KCC2 ouabain	HEK counter2
O=C(NC(=S)Nc1ccccc1[N+](=O)[O-])c1ccccc1Cl	18.7	i	nt	i	nt	i	?	0.0336	i	0.019	0.0297	0.0133
CC1(C)Cc2c(C#N)c(NCCc3ccccc3)nc(-c3ccco3)c2CO1	i	i	i	i	i	i	i	i	i	i	i	i
Cc1c(Cl)cccc1N=c1c([N+](=O)[O-])nn(-c2ccccc2)n1O	6.02	i	i	i	i	i	i	i	i	i	i	i
CCc1ccc(NC(=O)CCn2c(=O)oc3ccccc32)cc1	nt	i	i	i	i	i	i	i	i	i	?	i
Cn1c(-c2ccc3c(c2)OCO3)cnc1NC(=O)CCC(=O)NCCc1ccccc1	-3.66	i	i	i	nt	i	i	i	i	i	i	?
Cc1scc(C(=O)N/N=C/c2ccc(Cl)s2)c1C	38.6	i	i	i	i	i	?	0.0529	0.0433	0.0776	0.0856	0.0238
COc1ccccc1NC(=S)N=Nc1c(O)[nH]c2ccc(Br)cc12	9.1	i	nt	i	nt	i	i	0.01	i	0.014	?	0.017
CC1(C)CC(=O)C(N=Nc2ccc(S(=O)(=O)N3CCOCC3)cc2)=C(O)C1	i	i	nt	i	nt	i	nt	nt	nt	nt	nt	nt
Cc1cc(C)c2nc(SC3CCOC3=O)cc(C)c2c1 (stereo unspecified)	11	i	i	i	i	i	i	?	i	0.011	i	?
CCCCCCCc1c(O)nc(SCCN2CCOCC2)[nH]c1=O	i	i	i	i	i	i	nt	nt	nt	nt	nt	nt
COC(=O)c1ccccc1NC(=S)NC(=O)COc1ccccc1Cl	18.5	i	i	i	i	i	0.0228	0.0498	?	0.0119	0.024	0.0158
Cc1ccc(C(=O)N/N=C\c2cccn2C)cn1	i	i	i	i	nt	i	nt	nt	nt	nt	nt	nt
N#CCCN(Cc1cccnc1)C(=S)NC(=O)c1ccc(S(=O)(=O)N2CCCC2)cc1	i	i	i	i	i	i	nt	nt	nt	nt	nt	nt
COc1ccc(C2CC(C)=C(C#N)S(=O)(=O)C2C#N)cc1 (stereo unspecified)	i	i	nt	i	i	i	nt	nt	nt	nt	nt	nt
CSC(=NCc1ccc(F)cc1)NS(=O)(=O)c1cccs1	-3.77	i	i	i	i	i	i	?	0.0252	i	0.0151	i
COc1ccccc1CN(C)CC(=O)Nc1ccc(Cl)cc1F	i	i	i	i	i	i	nt	nt	nt	nt	nt	nt
O=C(NCc1ccccc1)Nc1cccn(Cc2ccc(F)cc2)c1=O	i	i	i	i	i	i	nt	nt	nt	nt	nt	nt
Nc1ccc(C(=O)Nc2nc3ccccc3s2)cc1	-3.62	i	i	i	nt	i	i	i	i	i	i	i
Cc1nn(Cc2ccccc2)c(C)c1NC(=O)c1noc2c1CCc1ccccc1-2	-4.7	i	i	i	nt	i	i	?	i	i	?	i
CC(=O)c1cccc(NC(=O)C(=O)c2cn(CC(=O)N3CCCCC3)c3ccccc23)c1	i	i	i	i	i	i	nt	nt	nt	nt	nt	nt
Cc1cccn2c(CNCC3(c4ccccc4)CCCC3)c(C(=O)N3CCOCC3)nc12	i	i	i	i	i	i	nt	nt	nt	nt	nt	nt
Cc1ccccc1CNc1nnnn1C	i	i	i	i	i	i	nt	nt	nt	nt	nt	nt
O=C(NC(=S)Nc1ccccc1N1CCCC1)c1cccc(F)c1	39	i	i	i	i	i	i	0.062	0.043	0.027	0.046	0.028
COc1cc(OC)c(C(=O)OCC(=O)NCCc2ccccc2)cc1OC	i	i	i	i	i	i	nt	nt	nt	nt	nt	nt
COC(=O)c1ccc(Cn2cc(C(F)(F)F)cc([N+](=O)[O-])c2=O)cc1	i	i	i	i	i	i	nt	nt	nt	nt	nt	nt
SMILES	Cl transport mod	14-3-3 Bad PPI	WT yeast gro inh	RBBP9 inhibitor	ROMK mod	NCF1 inh	KCC2 secondary	KCC2 bumet counter	KCC2 secondary2	HEK counter1	KCC2 ouabain	HEK counter2
O=C(Cc1ccccc1)NNC(=S)NC(=O)c1cccs1	6.8	i	nt	i	nt	i	i	0.014	i	0.015	?	0.018
O=c1cc(-c2ccccc2)nc2cc(-c3ccco3)[nH]n12	3.9	i	nt	i	nt	i	?	0.014	i	0.011	?	i
CSc1ncccc1C(=O)Nc1nnc(C2CC2)s1	i	i	i	i	i	i	nt	nt	nt	nt	nt	nt
CCn1c(SCC(=O)N2CCN(c3ccccc3)CC2)nc2c(c1=O)SC(C)C2 (stereo unspecified)	-3.1	i	i	i	nt	i	i	i	?	0.0051	0.014	0.0084
CN1CCN(CC(=O)Nc2c(C#N)cnn2-c2ccccc2)CC1	i	i	nt	i	i	i	nt	nt	nt	nt	nt	nt
C=C(C)C1CC=C(C)/C(=N\NC(=S)Nc2ccc(C)cc2)C1 (stereo unspecified)	4.6	i	61	i	i	i	i	0.022	i	0.012	0.04	0.011
Cc1cccc(-c2nnc(-c3ccc(N)cc3)o2)c1	i	i	i	i	nt	i	nt	nt	nt	nt	nt	nt
O=C(Nc1ccccc1N1CCCCC1)c1ncoc1-c1cccc(F)c1	i	i	nt	i	nt	i	nt	nt	nt	nt	nt	nt
CC1(C)Cc2ccccc2C(N/N=C/c2ccc(Cl)cc2)=N1	i	i	i	i	i	i	nt	nt	nt	nt	nt	nt
CC1(c2cccs2)CC(c2cccs2)=C(C#N)C(=O)N1 (stereo unspecified)	5.2	i	i	i	i	i	i	i	i	0.0059	i	i
COc1cc(OC)c(C(=O)OCC(=O)N(Cc2ccccc2)C(C)(C)C)cc1OC	i	i	i	i	i	i	nt	nt	nt	nt	nt	nt
